According to publication PMC8296307 (Epilepsy research, 2021):
Like-named read-outs stand apart in the source and are kept apart here.

Key:
h5-HT2A = h5-HT2A (Homo sapiens, UniProt P28223); assay: 5-HT2AR-mediated phosphoinositide hydrolysis, h5-HT2A in HEK293 cells; format: cell-based; conditions: relative to 5-HT
m5-HT2C-VNV [1] = target: T1, m5-HT2C-VNV (Mus musculus, UniProt P34968, I157V/I161V); format: binding
T1 sequence (P34968 33-459 I157V/I161V): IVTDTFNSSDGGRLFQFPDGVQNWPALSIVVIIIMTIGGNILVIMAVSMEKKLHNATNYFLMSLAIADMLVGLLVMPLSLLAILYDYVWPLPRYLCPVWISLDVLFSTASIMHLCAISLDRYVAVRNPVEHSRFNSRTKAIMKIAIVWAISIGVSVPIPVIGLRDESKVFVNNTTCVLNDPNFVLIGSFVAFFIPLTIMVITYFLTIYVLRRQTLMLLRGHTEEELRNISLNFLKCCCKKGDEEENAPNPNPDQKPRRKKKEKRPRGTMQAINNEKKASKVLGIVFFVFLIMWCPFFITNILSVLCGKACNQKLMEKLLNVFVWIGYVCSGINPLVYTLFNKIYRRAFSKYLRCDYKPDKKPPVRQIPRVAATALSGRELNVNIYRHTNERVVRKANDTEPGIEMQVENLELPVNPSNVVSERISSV

h5-HT2C-INI [2] = target: T2, h5-HT2C-INI (Homo sapiens, UniProt P28335); assay: 5-HT2CR-mediated phosphoinositide hydrolysis, h5-HT2C-INI in HEK293 cells; format: cell-based; conditions: for agonist efficacy: relative to 5-HT
T2 sequence (P28335 33-458): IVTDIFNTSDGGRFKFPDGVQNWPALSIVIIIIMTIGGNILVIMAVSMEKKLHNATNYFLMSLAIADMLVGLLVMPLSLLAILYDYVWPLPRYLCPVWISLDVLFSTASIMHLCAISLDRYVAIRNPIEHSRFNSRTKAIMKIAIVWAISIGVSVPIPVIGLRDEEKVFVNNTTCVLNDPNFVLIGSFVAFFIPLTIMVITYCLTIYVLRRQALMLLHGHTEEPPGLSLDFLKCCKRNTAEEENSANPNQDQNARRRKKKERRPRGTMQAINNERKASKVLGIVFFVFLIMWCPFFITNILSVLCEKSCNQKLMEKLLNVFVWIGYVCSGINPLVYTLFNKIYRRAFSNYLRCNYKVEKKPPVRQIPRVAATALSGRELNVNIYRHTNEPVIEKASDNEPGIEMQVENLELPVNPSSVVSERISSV

m5-HT2C-VNV [3] = target: T1, m5-HT2C-VNV; assay: 5-HT2CR-mediated phosphoinositide hydrolysis, m5-HT2C-VNV in HEK293 cells; format: cell-based; conditions: for agonist efficacy: relative to 5-HT
m5-HT2A [4] = target: T3, m5-HT2A (Mus musculus, UniProt P35363); assay: 5-HT2AR-mediated phosphoinositide hydrolysis, m5-HT2A in HEK293 cells; format: cell-based
T3 sequence (P35363 whole entry): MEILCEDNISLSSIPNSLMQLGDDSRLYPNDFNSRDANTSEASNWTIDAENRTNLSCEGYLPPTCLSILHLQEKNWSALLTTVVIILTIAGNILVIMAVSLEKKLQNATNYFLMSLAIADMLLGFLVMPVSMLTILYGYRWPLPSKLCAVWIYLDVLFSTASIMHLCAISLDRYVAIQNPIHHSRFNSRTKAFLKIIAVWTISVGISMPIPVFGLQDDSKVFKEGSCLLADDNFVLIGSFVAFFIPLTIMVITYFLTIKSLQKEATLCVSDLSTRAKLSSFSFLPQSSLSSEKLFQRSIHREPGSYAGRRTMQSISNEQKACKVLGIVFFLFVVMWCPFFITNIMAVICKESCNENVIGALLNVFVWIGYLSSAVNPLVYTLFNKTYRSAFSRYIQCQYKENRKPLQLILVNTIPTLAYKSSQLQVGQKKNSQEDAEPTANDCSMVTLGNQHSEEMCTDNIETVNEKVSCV

m5-HT2A [5] = target: T3, m5-HT2A; assay: Radioligand competition binding, [3H]Ketanserin, m5-HT2A in HEK293 membranes
h5-HT2C-INI [6] = target: T2, h5-HT2C-INI; format: binding; conditions: [3H]Mesulergine, one-site fit Ki
C57BL/6J mice [7] = assay: DOI-elicited head-twitch response; format: in vivo, mouse; conditions: for HTR (mean count): 10-minute session
In short: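 C57BL/6J mice were acclimated to the testing room for ≥60 min. They then received s.c. vehicle (Milli-Q water) or test compound (1, 3 or 5.6 mg/kg), followed 10 min later by s.c. 5-HT2R agonist challenge (1.0 mg/kg). After a further 10 min, mice were placed in the open field for a 10-min session. Head twitches (rapid, discrete head jerks) were counted with a tally counter by an observer blind to treatment.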

[8] = system: juvenile Fmr1 knockout mice; conditions: ref Armstrong et al., 2020; cited from earlier work
[9] = steady-state clinical dosing of 10 mg twice daily in monkeys; ref FDA briefing document NDA22529; cited from earlier work
C57BL/6J mice [10] = assay: Head-twitch response; format: in vivo, mouse; conditions: vehicle 2.6
C57BL/6J mice [11] = assay: Locomotor activity in open field; format: in vivo, mouse
[12] = system: juvenile Fmr1 knockout mice; assay: Audiogenic seizures; format: in vivo, mouse; conditions: for lethality: vehicle 60%; for seizure prevalence (TCS): vehicle 70%; for mean WRJ duration (± SD): vehicle 10 (±5)
[13] = phosphoinositide hydrolysis, mean
[14] = phosphoinositide hydrolysis, mean (95% CI)
[15] = lorcaserin 5.6 mg/kg with M100907 0.03 mg/kg pretreatment
[16] = 30 mg/kg i.p., 30 min before test

Sequence of h5-HT2A (P28223 whole entry): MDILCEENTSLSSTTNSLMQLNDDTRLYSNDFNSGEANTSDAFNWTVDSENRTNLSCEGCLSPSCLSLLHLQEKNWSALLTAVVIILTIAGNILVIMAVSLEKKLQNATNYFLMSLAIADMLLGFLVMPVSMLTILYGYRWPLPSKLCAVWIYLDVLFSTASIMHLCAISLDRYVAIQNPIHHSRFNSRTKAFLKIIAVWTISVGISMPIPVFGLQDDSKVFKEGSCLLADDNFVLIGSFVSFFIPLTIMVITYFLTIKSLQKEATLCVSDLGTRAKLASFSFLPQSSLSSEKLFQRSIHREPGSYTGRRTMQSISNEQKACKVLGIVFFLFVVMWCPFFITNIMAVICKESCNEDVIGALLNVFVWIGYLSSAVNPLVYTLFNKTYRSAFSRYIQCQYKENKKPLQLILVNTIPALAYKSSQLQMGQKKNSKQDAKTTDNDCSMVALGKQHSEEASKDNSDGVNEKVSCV

COc1cc(CC(C)N)c(OC)cc1I (racemic) [DOI, (±)-2,5-dimethoxy-4-iodoamphetamine]
agonist efficacy (h5-HT2A): full efficacy h5-HT2AR agonist activity | Ki (m5-HT2C-VNV [1]; [3H]Mesulergine, one-site fit Ki, mean): 65 nM | pKi (95% CI) (m5-HT2C-VNV [1]; [3H]Mesulergine, one-site fit Ki, mean (95% CI)): 7.19 (7.28 to 7.10) | EC50 (h5-HT2C-INI [2]; [13]): 4.1 nM | pEC50 (95% CI) (h5-HT2C-INI [2]; [14]): 8.39 (8.76 to 8.04) | agonist efficacy (h5-HT2C-INI [2]): full agonists | EC50 (m5-HT2C-VNV [3]; [13]): 8 nM | pEC50 (95% CI) (m5-HT2C-VNV [3]; [14]): 8.10 (8.41 to 7.80) | agonist efficacy (m5-HT2C-VNV [3]): full agonists | EC50 (m5-HT2A [4]; [13]): 1 nM | pEC50 (95% CI) (m5-HT2A [4]; [14]): 9.00 (9.44 to 8.57) | agonist efficacy (m5-HT2A [4]; relative to 5-HT): full efficacy m5-HT2AR agonist activity | Ki (m5-HT2A [5]; [3H]Ketanserin, one-site fit Ki, mean): 33 nM | pKi (95% CI) (m5-HT2A [5]; [3H]Ketanserin, one-site fit Ki, mean (95% CI)): 7.48 (7.54 to 7.42) | pKi (95% CI) at the high-affinity site (m5-HT2A [5]; two-site fit Ki model): 8.01 (8.70 to 7.64) | pKi (95% CI) at the low-affinity site (m5-HT2A [5]; two-site fit Ki model): 7.02 (7.32 to 6.30) | Ki (h5-HT2C-INI [6]; mean): 96 nM | pKi (95% CI) (h5-HT2C-INI [6]; mean (95% CI)): 7.02 (7.11 to 6.93) | HTR (mean count) (C57BL/6J mice [7]; DOI 1 mg/kg s.c. alone): 37.6 | more HTRs than SB242084 plus lorcaserin (C57BL/6J mice [7]; DOI 1 mg/kg vs SB242084 plus lorcaserin 3 mg/kg): 5 fold

CN(C)[C@H]1CCc2c(cccc2-c2ccccc2F)C1 [FPT, (S)-5-(2’-Fluorophenyl)-N,N-dimethyl-1,2,3,4-tetrahydronaphthalen-2-amine]
prevention of AGSs [8]: completely prevents AGSs

O=C(c1ccc(F)cc1)C1CCN(CCn2c(=O)[nH]c3ccccc3c2=O)CC1 [Ketanserin]
Ki (m5-HT2A [5]; pKi (95% CI), [3H]Ketanserin, one-site fit Ki, mean (95% CI)): 2.69 nM

C[C@H]1CNCCc2ccc(Cl)cc21 [Lorcaserin]
Ki (m5-HT2C-VNV [1]): 741 nM | brain concentrations [9]: ~ 1.7 μM | agonist efficacy (h5-HT2C-INI [2]): full agonists | HTR (mean count) (C57BL/6J mice [10]; 3 mg/kg s.c. alone): 4.1 | HTR (mean count) (C57BL/6J mice [10]; lorcaserin 3 mg/kg with SB242084 0.5 mg/kg s.c.): 7 | HTR (mean count) (C57BL/6J mice [10]; lorcaserin 3 mg/kg with SB242084 1 mg/kg s.c.): 6.3 | EC50 (m5-HT2C-VNV [3]): 15.8 nM | agonist efficacy (m5-HT2C-VNV [3]): full agonists | effect on locomotor activity (C57BL/6J mice [11]; 3 mg/kg s.c. alone, relative to vehicle (P<0.0001)): significantly reduced locomotor activity | effect on locomotor activity (C57BL/6J mice [11]; lorcaserin 3 mg/kg combined with SB242084 0.5 mg/kg, relative to vehicle (P=0.0003)): significantly enhanced locomotor activity | lethality ([12]; 1 mg/kg i.p.): 67% | seizure prevalence (TCS) ([12]; 1 mg/kg i.p.): 83% | lethality ([12]; 3 mg/kg i.p.): 28% | seizure prevalence (TCS) ([12]; 3 mg/kg i.p.): 56% | attenuation of AGS lethality ([12]; 3 mg/kg, relative to vehicle, not significant (P=0.06)): 32% | attenuation of AGS prevalence ([12]; 3 mg/kg, relative to vehicle, not significant (P=0.5)): 14% | mean WRJ duration (± SD) ([12]; 5.6 mg/kg alone): 19 (±12) seconds | lethality ([12]; 5.6 mg/kg i.p.): 78% | seizure prevalence (TCS) ([12]; 5.6 mg/kg i.p.): 94% | mean WRJ duration (± SD) ([12]; 5.6 mg/kg in combination with M100907 0.03 mg/kg): 20 (±14) seconds | mean TCS onset latency (± SD) ([12]; 5.6 mg/kg, vehicle 41 (±8)): 58 (±21) seconds | lethality ([12]; 10 mg/kg i.p.): 78% | seizure prevalence (TCS) ([12]; 10 mg/kg i.p.): 89% | effect on WRJ latency ([12]; 1, 3, 5.6, 10 mg/kg): did not affect WRJ latency | prevention of AGSs ([12]; 1-10 mg/kg i.p.): ineffective at preventing AGSs | lethality [12, 15]: 50% | seizure prevalence (TCS) [12, 15]: 90% | behaviours observed in treated animals ([12]; some animals that received lorcaserin): purposeless oral movements | EC50 (m5-HT2A [4]; EC50, phosphoinositide hydrolysis, mean): 212 nM | Emax (m5-HT2A [4]; HEK293): 84.6% | EC50 (m5-HT2A [4]; pEC50 (95% CI), phosphoinositide hydrolysis, mean (95% CI)): 209 nM | Ki (m5-HT2A [5]; Ki, [3H]Ketanserin, one-site fit Ki, mean): 4460 nM | HTR (mean count) (C57BL/6J mice [7]; lorcaserin 3 mg/kg plus DOI 1 mg/kg): 44.1 | HTR (mean count) (C57BL/6J mice [7]; lorcaserin 5.6 mg/kg plus DOI 1 mg/kg): 44.9

COc1cccc([C@H](O)C2CCN(CCc3ccc(F)cc3)CC2)c1OC [M100907]
lethality ([12]; 0.03 mg/kg i.p. alone): 88% | seizure prevalence (TCS) ([12]; 0.03 mg/kg i.p. alone): 100%

Cc1cccc(C#Cc2ccccc2)n1 [MPEP, 2-methyl-6-(phenylethynyl)pyridine]
lethality [12, 16]: 12% | seizure prevalence (TCS) [12, 16]: 12% | mean latency (± SD) to first episode of WRJ ([12]; 30 mg/kg, vehicle 36 (±11)): 160 (±19) seconds

CN1C[C@@H](NS(=O)(=O)N(C)C)C[C@@H]2c3cccc4c3c(cn4C)C[C@H]21 [Mesulergine]
Ki (m5-HT2C-VNV [1]): 3.39 nM

Cc1cc2c(cc1Cl)N(C(=O)Nc1ccc(Oc3cccnc3C)nc1)CC2 [SB242084]
effect on lorcaserin (3 mg/kg) reduced locomotor activity (C57BL/6J mice [11]; SB242084 0.5 mg/kg and 1 mg/kg s.c.): overturned
